Data set [1] is described as follows: Cmax in Wistar rat liver at 10 mg/kg, po. Type of data set: ADME, organism-based. More on the design: dose 10 mg/kg, route oral. The method in brief: (§1)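 Female Wistar rats given a single oral dose of 10 mg/kg in 10% DMSO. Plasma and liver sampled at eight time points over 24 h, three animals killed per time point. Drug levels measured by LC-MS/MS with an internal standard. […] Values are means ± SD (n = 3).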

Data set [2] can be described thus: Oral bioavailability in Wistar rat at 10 mg/kg. It is filed as ADME, organism-based. The conditions noted are these: in vivo.
The nature of data set [3]: Inhibition of N-terminal His-tagged rat recombinant ACC2 expressed in high five insect cells by ATP consumption assay.
A short description of data set [4]: Drug concentration in Wistar rat plasma at 10 mg/kg, po measured 6 hrs post dose. Type of data set: ADME, organism-based. More on the design: dose 10 mg/kg, route oral. The conditions noted are these: read-out: Drug uptake. The procedure, abridged:
as §1

For data set [5], the target named is T1, Peroxisome proliferator-activated receptor delta (Homo sapiens) (UniProt Q03181).
T1 sequence (whole entry): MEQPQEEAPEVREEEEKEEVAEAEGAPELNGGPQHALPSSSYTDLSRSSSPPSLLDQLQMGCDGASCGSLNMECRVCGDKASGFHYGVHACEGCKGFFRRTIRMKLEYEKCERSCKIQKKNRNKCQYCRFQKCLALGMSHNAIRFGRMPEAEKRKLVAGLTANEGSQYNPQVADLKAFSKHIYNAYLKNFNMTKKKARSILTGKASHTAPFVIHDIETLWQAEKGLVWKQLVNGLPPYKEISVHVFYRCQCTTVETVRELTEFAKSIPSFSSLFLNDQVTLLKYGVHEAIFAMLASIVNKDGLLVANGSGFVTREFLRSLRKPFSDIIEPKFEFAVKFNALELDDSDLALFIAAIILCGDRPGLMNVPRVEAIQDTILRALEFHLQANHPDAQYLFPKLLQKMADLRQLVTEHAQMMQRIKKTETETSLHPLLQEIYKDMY
The data set is described as follows: Inhibition of PPARdelta.

A short description of data set [6]: Half life in Wistar rat plasma at 3 mg/kg, iv. It is filed as ADME, organism-based. More on the design: dose 3 mg/kg, route intravenous. The procedure, abridged:
(§2)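 Wistar rats given an intravenous bolus of 3 mg/kg in 5% solutol solution. Plasma sampled at eight time points over 24 h. Drug quantified by LC-MS/MS against an internal standard. C0h is the concentration immediately after dosing; AUC0-inf, clearance, t1/2 and Vdss were also derived.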

Data set [7] in a line: Half life in Wistar rat liver at 10 mg/kg, po. It is filed as ADME, organism-based. More on the design: dose 10 mg/kg, route oral. The method in brief:
as §1

The test system of data set [8] is Hepatocyte. The data set is described as follows: Stimulation of fat oxidation in human hepatocytes assessed as release of 3H2O from ss-oxidation of [9,10(n)-3[3H]palmitic acid after 4 hrs. It is filed as functional, cell-based. The method in brief: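 Attached human hepatocytes washed with PBS, then incubated in DMEM with 5 μM ³H-palmitic acid (15000 Bq/ml), 0.2 mg/mL BSA, 500 μM L-carnitine, 0.1% DMSO, 25 mM glucose and inhibitor. Started with 0.5 μCi [³H]palmitate. ³H₂O release measured after 4 h by scintillation. Expressed as fold of the 0 μM control; means ± SEM (n = 4).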

Data set [9] is described as follows: Ratio of AUC (0 to infinity) in liver to plasma of Wistar rat at 10 mg/kg, po. Type of data set: ADME, organism-based. More on the design: dose 10 mg/kg, route oral. The procedure, abridged:
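Female Wistar rats received a single oral 10 mg/kg dose in 10% DMSO. Plasma and liver were sampled at eight time points over 24 h, with three animals killed per time point. Drug levels were measured by LC-MS/MS against an internal standard. Liver/plasma ratio was calculated from AUC0-inf.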

Data set [10] can be described thus: Clearance in Wistar rat plasma at 3 mg/kg, iv. Type of data set: ADME, organism-based. More on the design: dose 3 mg/kg, route intravenous. The method in brief: as §2
Data set [11] relates to Rattus norvegicus. The data set can be described thus: Reduction in plasma triglycerides in obese ZDF rat at 30 mg/kg, po for 3 days measured 4 hrs post last dose. Type of data set: functional, organism-based. More on the design: dose 30 mg/kg. The procedure, abridged: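 Female obese ZDF rats, eight weeks old, dosed orally for 3 days with 30 mg/kg in 5% ethanol/5% solutol/90% PBS (n = 8); controls got vehicle, with lean controls alongside. Four hours after the last dose, aortic blood taken under isoflurane. Triglycerides measured by GPD-PAP method; means ± SEM.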

For data set [12], the system named is Rattus norvegicus. The data set can be described thus: Stimulation of fat oxidation in Wistar rat assessed as decrease in respiratory quotient at 50 mg/kg, po administered 2 hrs before lipid load. Type of data set: functional, organism-based. More on the design: dose 50 mg/kg. The procedure, abridged: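 Female Wistar rats housed singly in calorimetry cages, acclimated at least 12 h. Dosed orally with 50 mg/kg or vehicle. Two hours later, oral 10 mL/kg 20% Lipofundin MCT (2 g fat/kg) or PBS. O₂ and CO₂ measured every 17 min per cage for 1 min. RQ is CO₂ production/O₂ consumption.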

Data set [13] concerns Rattus norvegicus. The data set can be described thus: Plasma concentration in Wistar rat at 3 mg/kg, iv measured immediately after dosing. It is filed as ADME, organism-based. More on the design: dose 3 mg/kg, route intravenous. The conditions noted are these: in vivo. The method in brief: as §2
A short description of data set [14]: Cmax in Wistar rat plasma at 10 mg/kg, po. Type of data set: ADME, organism-based. More on the design: dose 10 mg/kg, route oral. The procedure, abridged: as §1
Data set [15] is described as follows: Tmax in Wistar rat liver at 10 mg/kg, po. Type of data set: ADME, organism-based. More on the design: dose 10 mg/kg, route oral. The procedure, abridged: as §1
Data set [16] deals with T2, Pyruvate carboxylase, mitochondrial (Bos taurus) (UniProt Q29RK2).
T2 sequence (whole entry): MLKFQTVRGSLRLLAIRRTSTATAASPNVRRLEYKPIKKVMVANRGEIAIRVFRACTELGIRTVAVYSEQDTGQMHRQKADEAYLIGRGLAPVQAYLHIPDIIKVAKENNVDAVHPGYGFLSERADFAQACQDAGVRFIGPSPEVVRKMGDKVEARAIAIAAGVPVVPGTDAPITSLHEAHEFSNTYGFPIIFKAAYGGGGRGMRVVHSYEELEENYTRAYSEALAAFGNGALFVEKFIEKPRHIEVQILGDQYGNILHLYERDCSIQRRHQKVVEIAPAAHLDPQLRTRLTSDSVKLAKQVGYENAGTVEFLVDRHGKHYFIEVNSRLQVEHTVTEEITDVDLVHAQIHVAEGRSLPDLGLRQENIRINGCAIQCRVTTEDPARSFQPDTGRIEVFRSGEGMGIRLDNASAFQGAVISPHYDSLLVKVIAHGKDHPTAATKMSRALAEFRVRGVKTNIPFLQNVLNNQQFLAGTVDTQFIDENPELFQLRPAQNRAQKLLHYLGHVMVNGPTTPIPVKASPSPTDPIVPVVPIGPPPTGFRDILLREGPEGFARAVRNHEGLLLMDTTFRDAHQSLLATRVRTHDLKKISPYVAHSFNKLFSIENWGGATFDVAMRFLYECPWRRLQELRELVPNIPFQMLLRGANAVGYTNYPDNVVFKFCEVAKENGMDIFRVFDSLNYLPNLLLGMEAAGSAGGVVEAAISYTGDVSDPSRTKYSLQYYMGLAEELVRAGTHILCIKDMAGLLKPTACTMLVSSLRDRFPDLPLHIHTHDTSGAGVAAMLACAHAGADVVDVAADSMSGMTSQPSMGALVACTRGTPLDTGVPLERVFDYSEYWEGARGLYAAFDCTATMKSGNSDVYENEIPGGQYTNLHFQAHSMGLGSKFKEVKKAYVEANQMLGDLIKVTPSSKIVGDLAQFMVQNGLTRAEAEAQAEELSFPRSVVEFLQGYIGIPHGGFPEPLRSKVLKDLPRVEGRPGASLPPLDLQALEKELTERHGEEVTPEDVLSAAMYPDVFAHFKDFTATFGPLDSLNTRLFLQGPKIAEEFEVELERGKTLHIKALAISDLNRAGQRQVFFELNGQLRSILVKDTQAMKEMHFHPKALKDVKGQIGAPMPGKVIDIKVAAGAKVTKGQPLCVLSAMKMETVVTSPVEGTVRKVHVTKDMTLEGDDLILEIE
The data set is described as follows: Inhibition of bovine pyruvate carboxylase.

The Cmax is the highest concentration seen after dosing. One may read the bioavailability as the share of a dose that reaches the circulation, judged against a reference dose that is usually intravenous. A high value points to good availability. Usually IC50 stands for the midpoint of a concentration-inhibition curve. A word on the half-life: it is the time needed for the level to fall by half in the phase considered. Lower therefore signals fast loss. What is called Kp is the ratio of the level in a tissue or fluid to that in plasma or blood. For orientation: clearance means a measure of how efficiently the substance is removed, as volume per time. Low readings indicate a low capacity for elimination, high ones a high capacity for elimination. What is called Tmax is the time from dosing to the highest level.

Active and inactive are the calls of the source.

With `CC(=O)N[C@@H](C)CCc1ccc(Oc2ccc(OC(C)C)nc2)cc1`, the Cmax in data set [1] stood at 21.8 µM; in [14], 3.5 µM. In [2], the bioavailability came to 98%. Besides, the IC50 in data set [3] is 400 nM. Besides, the concentration at 6 h in data set [4] turned out to be 1.59 µM. Further, the inhibition result in [5] and in data set [16] was “inactive” throughout. Also, the half-life was 1.5 h in [6] and 3 h in data set [7]. Also, the Activity result in data set [8] is “Dose-dependent effect”. The partition ratio (Kp) in data set [9] was 6. Also, in data set [10], the clearance was 26.7 mL/min/kg. For the same compound, the outcome in data set [11] and in data set [12] was Active. The concentration in [13] was 5.2 µM. In [15], the Tmax was 2 h.

These data come from ChEMBL document CHEMBL1629448, “Identification and synthesis of novel inhibitors of acetyl-CoA carboxylase with in vitro and in vivo efficacy on fat oxidation” (J Med Chem, 2010).
